Source: PubChem (several laboratories)
ATG4B inhibitor = inhibitors of human ATG4B cysteine protease. Q9Y4P1. ATG4B cleavage of LC3-PLA2, NBD-HPC fluorescence, 1 h. inhibition, % at 8.33 µM. 340,000 tested, 0.51% active; in the data active = inhibition above about 40%
Target sequence (Q9Y4P1 whole entry, looked up): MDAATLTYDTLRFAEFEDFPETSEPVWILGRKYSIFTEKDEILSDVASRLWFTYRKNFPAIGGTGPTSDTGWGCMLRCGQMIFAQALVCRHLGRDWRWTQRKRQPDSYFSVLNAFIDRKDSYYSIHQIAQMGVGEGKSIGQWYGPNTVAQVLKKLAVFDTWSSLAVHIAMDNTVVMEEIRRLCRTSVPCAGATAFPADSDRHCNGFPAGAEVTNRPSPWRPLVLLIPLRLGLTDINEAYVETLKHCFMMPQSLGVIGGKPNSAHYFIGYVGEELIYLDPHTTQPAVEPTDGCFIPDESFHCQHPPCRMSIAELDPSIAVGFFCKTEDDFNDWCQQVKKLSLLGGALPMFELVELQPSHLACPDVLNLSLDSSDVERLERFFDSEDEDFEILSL
MEKK2wt PB1 HTS = raises or lowers MEK5 binding to wildtype human MEKK2 PB1 domain; binding response (% of control), % at 10 µM; bead flow cytometry, Alexa488-MEK5 binding to MEKK2 WT; actives lie on both sides; AID 1531; Q9Y2U5; 290,000 tested, 1.1% active; in the data active = binding response below about 67% or above about 130%; inconclusive = no clear call, values can overlap the other calls; inactive = in between
Beta2AR agonist = human beta-2 adrenergic receptor agonism by FAP; P07550; 340,000 tested, 0.43% active; response, % (no concentration beside the values); Am2.2-beta2AR cells, FAP receptor internalization, flow cytometry;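 active = response above a set limit, near 3 SD of response in nonfluorescent compounds, cut at about 42% in these data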
Target sequence (P07550 whole entry, looked up): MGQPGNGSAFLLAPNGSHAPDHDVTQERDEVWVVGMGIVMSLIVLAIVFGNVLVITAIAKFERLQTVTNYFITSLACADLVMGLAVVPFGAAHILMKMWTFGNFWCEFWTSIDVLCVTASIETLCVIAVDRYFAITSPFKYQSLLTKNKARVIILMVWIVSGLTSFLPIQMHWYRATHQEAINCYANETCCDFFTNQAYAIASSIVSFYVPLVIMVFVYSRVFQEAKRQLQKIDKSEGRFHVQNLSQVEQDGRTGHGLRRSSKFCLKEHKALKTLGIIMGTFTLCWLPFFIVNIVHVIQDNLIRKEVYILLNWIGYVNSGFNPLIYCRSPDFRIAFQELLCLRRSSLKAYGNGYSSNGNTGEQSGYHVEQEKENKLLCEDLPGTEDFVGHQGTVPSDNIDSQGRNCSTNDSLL
Dynein cargo inh = blocks dynein driven cargo transport along microtubules | 3617.4 mouse cells, GR-EGFP nuclear translocation imaging; test concentration mostly 20 µM; stimulated with dexamethasone, 1 µM; active compounds read low | AID 1381 | 220,000 tested, 0.47% active | z-score, hits read low;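 active = plate z-score of nuclear minus cytoplasmic receptor signal below a set negative limit, without overly bright fluorescence or cell loss, cut at about -3.5 in these data, passing the limit was not always enough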;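 note: z-score of nuclear minus cytoplasmic ring GR-EGFP intensity difference per well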
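Buffer or medium: Induction medium lacking tetracycline, stripped serum | Also added: Dexamethasone agonist, 1.0 µM final, for 30 min | Timing: 48 h induction, 1 h compound, 30 min dex at 37 °C | Detection: Formaldehyde fixation, Hoechst nuclear stain, 10x automated fluorescence imaging | Measure: Nuclear versus cytoplasmic GR-EGFP signal, averaged per well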
MEKK3 PB1 HTS = MEKK3-MEK5 PB1 interaction, increase or decrease; 290,000 tested, 1.4% active; bead-based flow cytometry, Alexa488-MEK5 binding to MEKK3; actives lie on both sides; 0 = blocked by unlabeled MEK5, 100 = vehicle; AID 1529; binding response (% of control), % at 10 µM; Q99759;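 active = binding response more than 3 SD above or below the average of its plate-row segment, actives on both sides; inconclusive = wells at one plate position flagged as instrument error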;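 note: Alexa488 bead fluorescence after subtracting the streptavidin-only scavenger bead signal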
MEKK2 mut-MEK5 = signal of MEK5 binding to mutant human MEKK2 PB1 domain; percent response, % at 10 µM; bead flow cytometry, Alexa488-MEK5 binding to MEKK2 mutant; 290,000 tested, 0.35% active; in the data active = percent response above about 24%, passing the limit was not always enough
Dynein inh conf = dynein cargo transport inhibition, confirmation; shares compounds with Dynein cargo inh; 3617.4 GR-EGFP nuclear translocation imaging, dexamethasone-induced; calls only at 20 µM; 1,000 tested, 69% active; AID 463116;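 active = inhibition of receptor movement into the nucleus at or above a set limit in both runs, with normal cell brightness and cell count; inconclusive = limit reached in only one run, brightness and count normal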;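 note: dexamethasone at 1 µM final in well for 30 min; nuclear minus cytoplasmic GR-EGFP mean intensity difference in channel 2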
Large screens that a line does not name were inactive (follow-up assays come after a bar, where shown). The list is not random: actives were taken first. Their share in the collection is about 2.9%.

COC(=O)c1ccc(-n2c(C)cc(C(=O)CCl)c2C)cc1	Dynein cargo inh -5.05 | Dynein inh conf active
Cc1cccn2c(=O)c(/C=C(\C#N)C(N)=O)c(N3CCN(c4cccc(Cl)c4)CC3)nc12	none (no result: Dynein cargo inh)
O=C(NCc1cccnc1)/C(=C\c1ccc(-c2cccc(Cl)c2)o1)S(=O)(=O)c1ccccc1	Dynein cargo inh -4.3 | Dynein inh conf active
Nc1ncnc(Nc2ccccc2Oc2ccccc2)n1	none (no result: MEKK2wt PB1 HTS, Dynein cargo inh, MEKK3 PB1 HTS, MEKK2 mut-MEK5)
CCN(CC)c1ccc2c(-c3ccc(S(=O)(=O)O)cc3S(=O)(=O)[O-])c3ccc(=[N+](CC)CC)cc-3oc2c1	none (no result: Dynein cargo inh)
O=C1C=CC(=O)N1c1ccccc1N1C(=O)C=CC1=O	none (no result: MEKK2wt PB1 HTS, Dynein cargo inh, MEKK3 PB1 HTS, MEKK2 mut-MEK5)
COc1ccc(-c2nnc(Sc3nc4ccccc4o3)c3ccccc23)cc1	Dynein cargo inh -4.18 | Dynein inh conf active
CCOC(=O)c1c(-c2cccc3ccccc23)csc1NC(=O)C1C2CCC(O2)C1C(=O)O (stereo unspecified)	none
Oc1ccccc1CN1CCN(C(O)(c2ccccc2)c2ccccc2)CC1	none (no result: Dynein cargo inh)
COC(=O)[C@H](Cc1ccccc1)NC(=O)Nc1ccc(C)cc1	none
O=[N+]([O-])c1ccc(-c2nc(C(Cl)Cl)c3ccccc3n2)cc1	none
COC(=O)c1ccc(CSc2nnc(-c3c[nH]c4ccccc34)n2C)o1	none
Cc1ccc2nc(SCC(=O)Nc3ccc(C(N)=O)cc3)[nH]c2c1	Dynein cargo inh -6.66 | Dynein inh conf inactive
CC(C)Cn1c(N)c(C(=O)CSc2ncn[nH]2)c(=O)n(C)c1=O	none (no result: MEKK2wt PB1 HTS, Dynein cargo inh, MEKK3 PB1 HTS, MEKK2 mut-MEK5)
O=C(c1coc(=O)c(Br)c1)N1CCC(C(O)(c2ccccc2)c2ccccc2)CC1	Dynein cargo inh -4.54 | Dynein inh conf active
O=C1Nc2ccccc2/C1=C\C(=O)c1ccccc1	none (no result: Dynein cargo inh)
C[C@H](O)Cc1cn(-c2cc3cc(C#Cc4ccsc4)ccc3oc2=O)nn1	none (no result: MEKK2wt PB1 HTS, Dynein cargo inh, MEKK3 PB1 HTS, MEKK2 mut-MEK5)
CCc1cccc2c(C(=O)C(F)(F)F)cn(CC(=O)NCC3CCCO3)c12 (stereo unspecified)	none
N/C(=C\C(=O)c1cc(Cl)ccc1O)C(Cl)(Cl)Cl	MEKK2wt PB1 HTS -3.0, Dynein cargo inh -5.01 | Dynein inh conf active
O=[N+]([O-])c1ccc(N/N=C/c2cn(Cc3ccc(F)cc3)c3ccccc23)nc1	none | Dynein inh conf inconclusive
CN(C)S(=O)(=O)c1cccc(NC(=O)c2cccc(S(=O)(=O)N3CCc4ccccc43)c2)c1	none (no result: MEKK2wt PB1 HTS, Dynein cargo inh, MEKK3 PB1 HTS, MEKK2 mut-MEK5)
Cc1ccc[n+](Cc2ccc([N+](=O)[O-])cc2)c1	none
CC1=CC(C)(C)Nc2ccc(OC(=O)c3cccnc3)cc21	Dynein cargo inh -3.56 | Dynein inh conf inactive
COc1ccccc1Nc1nc(N)nc(CSC(=S)N2CC(C)CC(C)C2)n1 (stereo unspecified)	none
CCOC(=O)c1c(NC(=O)CCN2CCOCC2)sc2c1CC(C)(C)OC2	none
CCCc1ncc(CN2CCCC(C(=O)Nc3ccc(-c4cccc(OC)c4)cc3)C2)cn1 (stereo unspecified)	none (no result: Dynein cargo inh)
Cc1ccc(-c2c(C(=O)N/N=C/c3cccc(Cl)c3)nnn2-c2nonc2N)cc1	MEKK2wt PB1 HTS 135.0 (no result: Dynein cargo inh)
CN1CCN(C2=C(Cl)C(=O)N(c3ccc(Cl)c(Cl)c3)C2=O)CC1	Dynein cargo inh -4.58 | Dynein inh conf inconclusive
S=C(NCc1ccccc1)NC1CCCCC1	none
CCN1CCN(C2=C(Cl)C(=O)N(Cc3ccccc3)C2=O)CC1	Dynein cargo inh -4.74 | Dynein inh conf active
N#Cc1ccccc1Cn1cc(/C=C/[N+](=O)[O-])c2ccccc21	Beta2AR agonist 94.8, Dynein cargo inh -4.67 | Dynein inh conf active
Cc1ccc(-c2cn3nc(-c4ccccc4)c(-c4ccccc4)nc3n2)cc1	none | Dynein inh conf active
CCOc1cc(/C=C\[N+](=O)[O-])ccc1OCC(=O)N1CCOCC1	Beta2AR agonist 67.3, Dynein cargo inh -5.67 | Dynein inh conf active
Brc1ccc(/C=N/Nc2nc3ccccc3o2)cc1	none (no result: Dynein cargo inh)
CC1(C)COC(/C=C/c2ccc([N+](=O)[O-])cc2)=N1	Dynein cargo inh -4.14 | Dynein inh conf active
CCOC(=O)c1c(-c2ccc(C)cc2)csc1NC(=O)/C(C#N)=C/c1ccc(O)c(OC)c1	none | Dynein inh conf inactive
CSc1nc2c(c(C(F)(F)F)n1)CC(C)CC2 (stereo unspecified)	none
Cc1ccccc1N1C(=O)CC(Sc2nnc(-c3ccccc3)o2)C1=O (stereo unspecified)	Dynein cargo inh -7.27 | Dynein inh conf active
O=C(COc1ccc(F)cc1Cl)N(Cc1nnc(-c2ccccc2Cl)o1)C1CC1	none (no result: Dynein cargo inh)
CCCCC1OC2(C)OC(=N)C1(C#N)C(C#N)(C#N)C2c1ccccc1 (stereo unspecified)	Dynein cargo inh -4.47 | Dynein inh conf active
CCCN(CCC)CCNC(=O)c1cc2c(-c3ccccc3F)nn(C)c2s1	none (no result: Dynein cargo inh)
COc1cc2ncnc(NCc3cccc(Cl)c3)c2cc1OC	MEKK2wt PB1 HTS 138.0
CS(=O)(=O)c1nc(-c2ccc(F)cc2)cc(C(F)(F)F)n1	Beta2AR agonist 72.8 | Dynein inh conf inactive
Cc1ccc(C(=O)/C=C\C(=O)c2ccc(C)cc2)cc1	Dynein cargo inh -7.16 | Dynein inh conf active
CCCc1cc(NC(=O)CCl)n(-c2ccccc2)n1	Dynein cargo inh -4 | Dynein inh conf active
CCN(CC)c1ccc(N=Cc2ccc([N+](=O)[O-])o2)cc1	Dynein cargo inh -3.78 | Dynein inh conf inconclusive
O=C1CSC(=S)N1Cc1cccnc1	MEKK2wt PB1 HTS -3.0, Dynein cargo inh -4.65 | Dynein inh conf inactive
Cc1ccc2c(Cl)c(C)c(N3CCOCC3)nc2n1	none (no result: MEKK2wt PB1 HTS, Dynein cargo inh, MEKK3 PB1 HTS, MEKK2 mut-MEK5)
O=C(NNC(=O)c1cccc2ccccc12)c1ccc(Br)cc1	none (no result: MEKK2wt PB1 HTS, Dynein cargo inh, MEKK3 PB1 HTS, MEKK2 mut-MEK5)
O=c1c2ccccc2nc(/C=C/c2ccc([N+](=O)[O-])o2)n1CCCO	Dynein cargo inh -5.62 | Dynein inh conf active
O=C1C(=NO)C(c2ccccc2)Oc2ccccc21 (stereo unspecified)	none (no result: MEKK2wt PB1 HTS, Dynein cargo inh, MEKK3 PB1 HTS, MEKK2 mut-MEK5)
CCCCCCC(=O)N(O)C1CC(=O)N(c2ccc(F)cc2)C1=O (stereo unspecified)	Dynein cargo inh -4.75 | Dynein inh conf active
O=C1C=CC(=O)N1CCNc1ncc(C(F)(F)F)cc1Cl	Beta2AR agonist 69.2, Dynein cargo inh -5.45 | Dynein inh conf active
